Source: PubChem BioAssay
CSC inhib = blocks cancer stem cells. cancer stem cell-like cells viability, luminescence. 300,000 tested, 1.1% active. inhibition, % at 7.5 µM; in the data active = inhibition above about 75%; inconclusive = no clear call, values can overlap the other calls; tested in HMLE shEcad cells
PolyA inh = blocks polyadenylation in yeast reporter cells; activity score, % at 12 µM; S. cerevisiae SKY197-pL101 polyadenylation reporter, beta-gal luminescence; efflux-impaired pdr1/pdr3 knockout yeast; score 100 = 6 SD above DMSO; 300,000 tested, 0.02% active;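 active = lowest replicate activity score at least 50, where 100 means six control SD above control mean; inconclusive = lowest score under 50 but half or more replicates reach 50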;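 note: yeast exposed to compound for 9 h at 30 °C; higher score means more reporter readthrough which indicates perturbed polyadenylation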
HIF act = HIF pathway transcriptional activation; 300,000 tested, 0.32% active; U2OS HRE-luciferase reporter, luminescence; normalized: DMSO 0%, desferrioxamine 100%; activation, % at 7.5 µM (by protocol); AID 1910;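 active = mean activation of at least 10% of the iron chelator positive control signal, with at least half of replicates also reaching 10%; inconclusive = mean and replicate majority disagree about reaching 10%; inactive = mean and most replicates under 10%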
Beta cell apopt = blocks beta cell apoptosis; INS-1E cytokine-induced death, ATP luminescence, 48 h; percent of positive-control rescue, neutral wells zero; protection from apoptosis, % (no concentration beside the values); AID 435005; 300,000 tested, 0.8% active;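 active = Every replicate reaches about 75%, or at least half do and their mean reaches it too, limit read from the data; inconclusive = At least half of replicates reach the limit but their mean does not; inactive = Under half of replicates reach the limit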;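 note: higher means more ATP so stronger rescue from cytokine killing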
T cruzi inh = blocks replication of Trypanosoma cruzi; 300,000 tested, 1.4% active; AID 1885; inhibition, % (no concentration beside the values); T. cruzi beta-gal in NIH3T3, luminescence, 90 h;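 active = mean inhibition across valid replicates above about 55%, limit read from the data; inconclusive = mean below that limit but half or more replicates reach it; inactive = mean below it, under half of replicates reach it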;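 note: signal also drops with host cell toxicity which is not excluded here; higher percent means less beta-gal luminescence so fewer parasites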
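Incubation – ≥90 h infection period, 3 h prior cell attachment · System – NIH/3T3 fibroblasts plus reporter T. cruzi · Doses – compound pinned at 50 nL/well, DMSO · Read-out basis – percent inhibition of parasite-derived β-gal signal · Signal – luminescent β-galactosidase signal after 60 min lysis · Also added – 5000 T. cruzi trypomastigotes/well · Medium – Low-serum DMEM with 2% FBS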
Calb FLC = affects C. albicans growth with fluconazole; C. albicans CaCi-2 (fluconazole-resistant clinical isolate) + fluconazole, Alamar Blue growth, 48 h; growth inhibition, % (no concentration beside the values); 300,000 tested, 0.57% active;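 active = growth inhibition above about 58% in most replicates, limit read from the data, passing the limit was not always enough; inconclusive = exactly half the replicates above a set limit; inactive = most replicates below a set limit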;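 note: all wells also contain fluconazole at 8 µg/ml as a sub-toxic cotreatment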
Large screens that a line does not name were inactive. Sampled rows, rich in hits. Any-hit rate of the full collection: about 3.1%.

NC(=O)CC(NC(=O)c1ccc(Br)cc1)c1ccc(NCc2ccc(F)cc2)c([N+](=O)[O-])c1 (stereo unspecified)	CSC inhib inconclusive
C=CCSc1nc2sc3c(c2c(=O)n1-c1ccccc1)CCN(C)C3	T cruzi inh 56
COc1cc(-c2noc(C)c2C#Cc2ccccn2)cc(OC)c1OC	CSC inhib 82
CCN(CC)S(=O)(=O)c1ccc2c(c1)C(=NO)c1cc(S(=O)(=O)N(CC)CC)ccc1-2	CSC inhib 85.4, T cruzi inh 62.9
O=C(CSc1nnc(COc2ccc(F)cc2)o1)N1c2ccccc2CCc2ccccc21	T cruzi inh 57
CN(CCOc1ccccc1)CC(=O)Nc1ccc(S(=O)(=O)N2CCCC2)cc1	T cruzi inh 57
O=C(c1ccc(C(=O)N2CCCc3ccccc32)s1)N1CCCc2ccccc21	Calb FLC 114.3
COc1cc(C2SCC(=O)N2CCCN(C)C)cc(OC)c1OC (stereo unspecified)	T cruzi inh 61
CC1(C)CC1C(=O)Nc1ccc([N+](=O)[O-])cc1Br (stereo unspecified)	none
O=C1NC2(NN1c1ccccc1)C1CC3CC(C1)CC2C3 (stereo unspecified)	none
CCOC(=O)c1cnc(-n2nc(C)cc2C)nc1Nc1ccc(OC)cc1	Calb FLC inconclusive
CC(C)c1nc2cc(C(=O)N3CCNC(=O)C3c3cccc(F)c3)ccc2o1 (stereo unspecified)	none
COc1ccc(NC(=O)CN(C)C(=O)/C=C/c2ccc(OCc3ccccc3)cc2)cc1	none (no result: CSC inhib)
CCOC(=O)c1cnc(-n2nc(C)cc2C)nc1NC1CCCC1	Beta cell apopt 97
COc1ccccc1-c1cc(C(F)(F)F)nc(S(C)(=O)=O)n1	CSC inhib 85.4, HIF act 16.3
COc1ccc(OC)c(-c2nnc3n2N=C(c2ccc(OC(F)F)c(OCC4CC4)c2)CS3)c1	CSC inhib 76 (no result: PolyA inh, HIF act, T cruzi inh, Calb FLC)
O=c1c2cc(NC(=S)NCCN3CCCCCC3)ccc2nc2n1CCCCC2	none
O=[N+]([O-])c1ccc(N=Nc2ncc[nH]2)cc1	CSC inhib 81
COc1ccccc1-c1cc(C(F)(F)F)nc(N2CCCC2)n1	none
S=C1NC2(CCCCC2)NN1c1ccccc1	Calb FLC 78
Cc1cc(C)nc(NS(=O)(=O)c2ccc(NC(=O)Cc3ccccc3)cc2)n1	none (no result: Beta cell apopt)
N=c1ccn(CC(=O)c2ccc(-c3ccccc3)cc2)cc1	Beta cell apopt 133.9, T cruzi inh 57.8
CCOC(=O)C(=CNc1ccc(C(F)(F)F)cc1)C(=O)OCC	none
COc1cc(-c2nc(-c3ccccc3)c(-c3cc([N+](=O)[O-])ccc3C)[nH]2)cc(OC)c1OC	T cruzi inh 58
CCOc1ccc(-c2c(C(=O)N/N=C/c3cccnc3)nnn2-c2nonc2N)cc1	HIF act 25
Cc1cccc(-c2cc3nc4c(c(NCc5ccco5)n3n2)CCCC4)c1	CSC inhib 117 (no result: HIF act)
CCn1c(SCC(=O)Nc2sc3c(c2C#N)CCC(C(C)(C)C)C3)nnc1-c1ccco1 (stereo unspecified)	none
CC(C)(C)N1C(=O)[C@H]2[C@@H](c3ccc(Br)cc3)N3C(=O)N(c4cccc(Cl)c4)C(=O)[C@@]3(Cc3ccccc3)[C@H]2C1=O	none
CC(C)C(=O)NC(c1cccs1)c1cc([N+](=O)[O-])c2cccnc2c1O (stereo unspecified)	CSC inhib 104.3, Beta cell apopt 97.3, Calb FLC 89.8
Cc1sc2ncnc(NCC3(N4CCOCC4)CCCCC3)c2c1C	none
Cc1ccc2nc(Cl)c3nnnn3c2c1	CSC inhib inconclusive, Calb FLC 97
CCCS(=O)(=O)N1CCCC(C(=O)Nc2ccc3c(c2)CCC3)C1 (stereo unspecified)	none
COc1ccc(CC(NC(C)=O)C(=O)NC2CCN(C(=O)c3cccc(Cl)c3)CC2)cc1OC (stereo unspecified)	HIF act 127 (no result: CSC inhib, Beta cell apopt)
CC1CCCN(S(=O)(=O)c2ccc(NC(=O)C3CCN(C(=O)c4ccco4)CC3)cc2)C1 (stereo unspecified)	none
CC(C)(C)c1cc(NCCCn2ccnc2)n2ncc(-c3ccccc3)c2n1	Beta cell apopt 113.5
O=S(=O)(CCSc1nc2ccccc2s1)c1nc2ccccc2s1	HIF act 13
COc1ccc(CNc2ncnc3sccc23)cc1	PolyA inh 114.0, Beta cell apopt 75.4
COc1cccc(C(=O)Oc2c(Br)cc(Br)cc2/C=N/NC(=O)c2cc(C)[nH]n2)c1	Beta cell apopt 81, T cruzi inh 61
CN1c2ccsc2/C(=N/Nc2ccc(F)cc2)CS1(=O)=O	T cruzi inh 64 (no result: PolyA inh)
CCOC(=O)C1(CCOc2ccccc2)CCN(Cc2ccc(O)cc2)CC1	none (no result: CSC inhib, Beta cell apopt)
C[C@H]1CC[C@H]2C(=O)N3[C@H](c4cccc(N5CCCC5=O)c4)[C@@H](C)CC[C@H]3C(=O)N2[C@@H]1c1cccc(N2CCCC2=O)c1	none
